In ChEMBL document CHEMBL4196130, “3-(2-Carboxyethyl)indole-2-carboxylic Acid Derivatives: Structural Requirements and Properties of Potent Agonists of the Orphan G Protein-Coupled Receptor GPR17” (J Med Chem, 2018):
Each block holds one compound with its values, some of them ahead of it. Calls of active or inactive are those of the source. The rule behind the calls is not given here.

Experiments:
[1] = target: T1, Uracil nucleotide/cysteinyl leukotriene receptor (Homo sapiens, UniProt Q13304); assay: Agonist activity at human GPR17 expressed in human 1321N1 cells assessed as induction of calcium mobilization after 1 hr by Oregon Green BAPTA-1/AM dye-based fluorescence assay; type: functional, cell-based
T1 sequence (Q13304 whole entry): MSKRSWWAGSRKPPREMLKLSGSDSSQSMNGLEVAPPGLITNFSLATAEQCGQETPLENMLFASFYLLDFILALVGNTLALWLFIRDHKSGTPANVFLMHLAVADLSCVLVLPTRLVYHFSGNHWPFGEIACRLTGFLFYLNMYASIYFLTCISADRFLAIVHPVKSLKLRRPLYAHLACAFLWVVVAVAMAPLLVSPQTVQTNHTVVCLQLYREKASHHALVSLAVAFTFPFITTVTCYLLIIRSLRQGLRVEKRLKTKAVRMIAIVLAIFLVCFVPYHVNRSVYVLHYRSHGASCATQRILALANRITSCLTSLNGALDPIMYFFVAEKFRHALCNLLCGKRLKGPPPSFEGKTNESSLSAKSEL
How it was run: (§1)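 Stably transfected 1321N1 astrocytoma cells were trypsin/EDTA-harvested, held 45 min at 37°C, then loaded 1 h at 25°C in KRH buffer pH 7.4 with 3 µM Oregon Green BAPTA-1/AM and 1% Pluronic F127, washed, and plated at ~16,000 cells/well. Fluorescence was read at 520 nm for 30 s after compound injection. Efficacy was expressed relative to the maximum given by 10 µM MDL 29,951. EC50 came from concentration-response curves, run for compounds exceeding 50% stimulation at 10 µM. At least three independent experiments, each in duplicate.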

[2] = target: T1, Uracil nucleotide/cysteinyl leukotriene receptor; assay: Agonist activity at human GPR17 expressed in human 1321N1 cells assessed as induction of calcium mobilization after 1 hr by Oregon Green BAPTA-1/AM dye-based fluorescence assay relative to MDL 29,951; type: functional, cell-based; how it was run: as §1
[3] = target: T1, Uracil nucleotide/cysteinyl leukotriene receptor; assay: Agonist activity at human GPR17 expressed in human 1321N1 cells assessed as induction of calcium mobilization at >100 uM after 1 hr by Oregon Green BAPTA-1/AM dye-based fluorescence assay relative to control; type: functional, cell-based
[4] = target: T1, Uracil nucleotide/cysteinyl leukotriene receptor; assay: Agonist activity at human GPR17 expressed in human 1321N1 cells assessed as induction of calcium mobilization at >30 uM after 1 hr by Oregon Green BAPTA-1/AM dye-based fluorescence assay relative to control; type: functional, cell-based
[5] = target: T1, Uracil nucleotide/cysteinyl leukotriene receptor; assay: Antagonist activity at human GPR17 expressed in human 1321N1 cells assessed as inhibition of MDL 29,951-induced calcium mobilization after 1 hr by Oregon Green BAPTA-1/AM dye-based fluorescence assay; type: functional, cell-based
How it was run: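 Oregon Green BAPTA-1/AM calcium assay in hGPR17-1321N1 cells (1 h dye loading at 25°C in KRH buffer pH 7.4). Full inhibition curves were run for potent antagonists. Fluorescence was read at 520 nm.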

[6] = target: T1, Uracil nucleotide/cysteinyl leukotriene receptor; assay: Antagonist activity at human GPR17 expressed in human 1321N1 cells assessed as inhibition of MDL 29,951-induced calcium mobilization at 30 uM after 1 hr by Oregon Green BAPTA-1/AM dye-based fluorescence assay relative to control
[7] = target: T1, Uracil nucleotide/cysteinyl leukotriene receptor; assay: Agonist activity at human GPR17 expressed in human 1321N1 cells assessed as induction of calcium mobilization at >10 uM after 1 hr by Oregon Green BAPTA-1/AM dye-based fluorescence assay relative to control; type: functional, cell-based
P2Y purinoceptor 2 = P2Y purinoceptor 2 (Homo sapiens, UniProt P41231); assay: Agonist activity at human P2Y2 receptor transfected in human 1321N1 cells assessed as induction of calcium mobilization after 30 mins in presence of UTP by fluo-4 dye based assay; type: functional, cell-based
Sequence of P2Y purinoceptor 2 (P41231 whole entry): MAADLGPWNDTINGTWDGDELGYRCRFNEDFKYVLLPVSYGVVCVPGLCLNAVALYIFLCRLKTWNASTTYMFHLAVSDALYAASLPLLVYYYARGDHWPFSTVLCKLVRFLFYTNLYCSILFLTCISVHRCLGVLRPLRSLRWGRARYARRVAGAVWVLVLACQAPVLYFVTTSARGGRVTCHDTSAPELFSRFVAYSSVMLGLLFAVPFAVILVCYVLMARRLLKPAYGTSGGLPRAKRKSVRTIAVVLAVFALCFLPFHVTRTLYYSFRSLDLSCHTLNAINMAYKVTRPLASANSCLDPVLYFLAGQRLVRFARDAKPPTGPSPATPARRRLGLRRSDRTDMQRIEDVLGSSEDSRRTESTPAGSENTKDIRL
How it was run: (§2)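 Calcium mobilization was measured in 1321N1 astrocytoma cells stably transfected with human P2Y1, P2Y2, P2Y4 or P2Y6 receptors, read on a Flexstation III microplate reader.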

[8] = target: T2, P2Y purinoceptor 14 (Homo sapiens) (UniProt Q15391); assay: Agonist activity at human P2Y14 receptor transfected in CHO cells assessed as induction of beta-arrestin translocation; type: functional, cell-based
T2 sequence (whole entry): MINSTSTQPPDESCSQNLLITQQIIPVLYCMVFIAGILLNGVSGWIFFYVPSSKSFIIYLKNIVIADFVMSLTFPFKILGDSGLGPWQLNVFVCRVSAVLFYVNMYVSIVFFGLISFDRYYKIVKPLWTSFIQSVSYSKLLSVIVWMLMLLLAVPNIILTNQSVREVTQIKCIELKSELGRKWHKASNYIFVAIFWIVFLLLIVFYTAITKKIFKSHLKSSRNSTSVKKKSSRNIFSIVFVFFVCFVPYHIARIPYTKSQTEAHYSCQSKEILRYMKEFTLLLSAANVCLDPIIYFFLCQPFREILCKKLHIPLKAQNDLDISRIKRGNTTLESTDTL
How it was run: (§3)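 β-Arrestin translocation assays were run in CHO cells stably transfected with human P2Y12 or P2Y14 receptors.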

[9] = target: P2Y purinoceptor 4 (Homo sapiens) (UniProt P51582); assay: Agonist activity at human P2Y4 receptor transfected in human 1321N1 cells assessed as induction of calcium mobilization after 30 mins in presence of UTP by fluo-4 dye based assay; type: functional, cell-based; how it was run: as §2
Sequence of P2Y purinoceptor 4 (Homo sapiens) (P51582 whole entry): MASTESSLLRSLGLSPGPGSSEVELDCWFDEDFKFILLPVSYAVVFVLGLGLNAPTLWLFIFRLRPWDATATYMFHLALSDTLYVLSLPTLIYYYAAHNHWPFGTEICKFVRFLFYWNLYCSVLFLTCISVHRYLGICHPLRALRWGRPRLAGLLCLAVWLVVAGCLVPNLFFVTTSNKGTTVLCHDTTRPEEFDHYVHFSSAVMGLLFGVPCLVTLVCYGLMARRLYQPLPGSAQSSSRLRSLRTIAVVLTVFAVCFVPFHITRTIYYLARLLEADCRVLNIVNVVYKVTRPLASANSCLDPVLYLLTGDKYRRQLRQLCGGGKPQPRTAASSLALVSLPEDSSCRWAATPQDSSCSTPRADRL

[10] = Selectivity ratio of EC50 for mouse GPR17 expressed in HEK293 cells to EC50 for human GPR17 expressed in human 1321N1 cells; type: cell-based
[11] = target: P2Y purinoceptor 12 (Homo sapiens) (UniProt Q9H244); assay: Agonist activity at human P2Y12 receptor transfected in CHO cells assessed as induction of beta-arrestin translocation; type: functional, cell-based; how it was run: as §3
Sequence of P2Y purinoceptor 12 (Homo sapiens) (Q9H244 whole entry): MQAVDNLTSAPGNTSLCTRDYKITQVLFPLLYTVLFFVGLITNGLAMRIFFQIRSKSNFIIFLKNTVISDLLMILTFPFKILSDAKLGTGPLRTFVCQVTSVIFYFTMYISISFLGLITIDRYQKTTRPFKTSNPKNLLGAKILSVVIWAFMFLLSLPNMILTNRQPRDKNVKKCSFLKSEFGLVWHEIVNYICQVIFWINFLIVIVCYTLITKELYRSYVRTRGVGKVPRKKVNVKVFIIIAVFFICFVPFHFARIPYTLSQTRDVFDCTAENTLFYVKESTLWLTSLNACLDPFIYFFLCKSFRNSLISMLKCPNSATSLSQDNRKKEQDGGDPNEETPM

[12] = target: P2Y purinoceptor 1 (Homo sapiens) (UniProt P47900); assay: Agonist activity at human P2Y1 receptor transfected in human 1321N1 cells assessed as induction of calcium mobilization after 30 mins in presence of ADP by fluo-4 dye based assay; type: functional, cell-based; how it was run: as §2
Sequence of P2Y purinoceptor 1 (Homo sapiens) (P47900 whole entry): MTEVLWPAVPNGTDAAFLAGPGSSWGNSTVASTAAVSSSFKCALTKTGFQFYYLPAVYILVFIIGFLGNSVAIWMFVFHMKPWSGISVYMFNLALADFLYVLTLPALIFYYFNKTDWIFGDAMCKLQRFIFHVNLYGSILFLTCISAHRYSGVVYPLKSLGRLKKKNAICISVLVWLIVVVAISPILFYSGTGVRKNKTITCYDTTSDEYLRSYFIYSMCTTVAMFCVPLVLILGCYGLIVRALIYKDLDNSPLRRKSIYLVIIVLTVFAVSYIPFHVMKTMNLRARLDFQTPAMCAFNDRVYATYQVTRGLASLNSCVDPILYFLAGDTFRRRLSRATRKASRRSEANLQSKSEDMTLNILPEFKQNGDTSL

[13] = target: T1, Uracil nucleotide/cysteinyl leukotriene receptor; assay: Displacement of [3H]PSB-12150 from human GPR17 expressed in CHO cell membranes after 60 mins by liquid scintillation counting
How it was run: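 Membranes from CHO cells stably expressing human GPR17 were incubated 60 min at 25°C with 25 nM [3H]PSB-12150 (17 Ci/mmol), 10 mM MgCl2 and increasing test compound concentrations. Bound radioligand was separated by GF/B filtration and counted by liquid scintillation. Nonspecific binding was defined with 100 µM unlabeled PSB-12150. Ki came from the Cheng-Prusoff equation with KD 1190 nM. Three independent experiments in duplicate.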

[14] = Selectivity ratio of EC50 for rat GPR17 expressed in HEK293 cells to EC50 for human GPR17 expressed in human 1321N1 cells; type: cell-based
[15] = target: P2Y purinoceptor 6 (Homo sapiens) (UniProt Q15077); assay: Agonist activity at human P2Y6 receptor transfected in human 1321N1 cells assessed as induction of calcium mobilization after 30 mins in presence of UDP by fluo-4 dye based assay; type: functional, cell-based; how it was run: as §2
Sequence of P2Y purinoceptor 6 (Homo sapiens) (Q15077 whole entry): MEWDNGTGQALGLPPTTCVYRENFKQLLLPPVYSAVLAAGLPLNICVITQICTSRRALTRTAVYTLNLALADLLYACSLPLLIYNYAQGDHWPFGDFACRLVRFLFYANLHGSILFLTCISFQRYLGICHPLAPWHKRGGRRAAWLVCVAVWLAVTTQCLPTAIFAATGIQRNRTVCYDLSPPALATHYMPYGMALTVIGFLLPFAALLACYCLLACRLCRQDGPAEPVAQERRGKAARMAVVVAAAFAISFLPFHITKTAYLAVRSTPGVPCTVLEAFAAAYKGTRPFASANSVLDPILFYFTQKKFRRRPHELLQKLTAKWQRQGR

[16] = target: Uracil nucleotide/cysteinyl leukotriene receptor (Rattus norvegicus, UniProt Q09QM4); assay: Agonist activity at rat GPR17 expressed in HEK293 cells assessed as induction of intracellular calcium mobilization by calcium 5-dye based assay; type: functional, cell-based
Sequence of Uracil nucleotide/cysteinyl leukotriene receptor (Rattus norvegicus, UniProt Q09QM4) (Q09QM4 whole entry): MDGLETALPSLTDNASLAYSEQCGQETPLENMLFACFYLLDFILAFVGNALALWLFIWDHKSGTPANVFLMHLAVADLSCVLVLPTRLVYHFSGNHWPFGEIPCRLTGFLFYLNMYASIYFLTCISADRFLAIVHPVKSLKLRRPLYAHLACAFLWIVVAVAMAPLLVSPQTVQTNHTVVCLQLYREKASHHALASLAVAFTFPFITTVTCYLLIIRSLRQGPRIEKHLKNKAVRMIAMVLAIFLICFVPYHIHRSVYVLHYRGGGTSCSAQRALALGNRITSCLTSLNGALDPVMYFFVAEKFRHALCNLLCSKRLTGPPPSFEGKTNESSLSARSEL
How it was run: (§4)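 HEK293 cells expressing rat or mouse GPR17 were seeded at 60,000 cells/well on poly-D-lysine plates and loaded 40 min with Calcium 5 indicator dye. Calcium signals were read on a plate reader. EC50 was obtained by nonlinear regression of concentration-response data. Means ± SEM from 3 independent experiments.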

[17] = target: Uracil nucleotide/cysteinyl leukotriene receptor (Mus musculus, UniProt Q6NS65); assay: Agonist activity at mouse GPR17 expressed in HEK293 cells assessed as induction of intracellular calcium mobilization by calcium 5-dye based assay; type: functional, cell-based; how it was run: as §4
Sequence of Uracil nucleotide/cysteinyl leukotriene receptor (Mus musculus, UniProt Q6NS65) (Q6NS65 whole entry): as the sequence (Q09QM4 whole entry) above, with D2N, T6A, A15S, S270A counted along it

EC50 [1]: 0.117 µM
Emax [2]: 77%
Structure (SMILES): CCCCCCCCOc1cc(Cl)c2c(CCC(=O)O)c(C(=O)O)[nH]c2c1

EC50 [1]: > 100 µM
Activity [3]: 21%
Structure (SMILES): O=C(O)CCc1c(C(=O)O)[nH]c2c(F)c(-c3cccs3)ccc12

EC50 [1]: 0.624 µM
Emax [2]: 100%
Structure (SMILES): O=C(O)CCc1c(C(=O)O)[nH]c2cc(F)cc(Br)c12

Emax [2]: 84%
Structure (SMILES): O=C(O)CCc1c(C(=O)O)[nH]c2cc(Cl)ccc12

EC50 [1]: 5.44 µM
Structure (SMILES): O=C(O)CCc1c(C(=O)O)n(CCC(=O)O)c2cc(Cl)cc(Cl)c12

EC50 [1]: 3.68 µM
Emax [2]: 101%
Structure (SMILES): O=C(O)CCc1c(C(=O)O)[nH]c2cc(Cl)cc(-c3ccc(F)cc3)c12

Activity [4]: 1%
EC50 [1]: > 30 µM
Structure (SMILES): O=C(O)CCCc1c(C(=O)O)[nH]c2cc(Cl)cc(Cl)c12

Activity [4]: 16%
EC50 [1]: > 30 µM
Structure (SMILES): Cn1c(C(=O)O)c(CCC(=O)O)c2c(Cl)cc(Cl)cc21

Emax [2]: 83%
Structure (SMILES): O=C(O)CCc1c(C(=O)O)[nH]c2cc(-c3ccccc3)ccc12

IC50 [5]: 28.8 µM
Activity [4]: 0%
Structure (SMILES): COc1ccc2c(c1)c(CC(=O)O)c(C)n2C(=O)c1ccc(Cl)cc1 [INDOMETHACIN]

IC50 [5]: > 30 µM
Activity [4]: 0%
inhibition [6]: 1%
Structure (SMILES): N[C@@H](Cc1c[nH]c2ccccc12)C(=O)O [TRYPTOPHAN]

IC50 [5]: > 30 µM
Activity [4]: 1%
inhibition [6]: 7%
Structure (SMILES): O=C(O)Cc1c[nH]c2ccc(O)cc12

EC50 [1]: > 10 µM
Activity [7]: 25%
Structure (SMILES): CCCCCCCCOc1cc(Cl)cc2[nH]c(C(=O)O)c(CCC(=O)O)c12

EC50 [1]: 4.09 µM
Emax [2]: 84%
Structure (SMILES): O=C(O)CCc1c(C(=O)O)[nH]c2cc(-c3ccccc3)cc(-c3ccccc3)c12

EC50 [1]: > 100 µM
Activity [3]: 5%
Structure (SMILES): O=C(O)CCc1c(C(=O)O)[nH]c2c(Cl)c(Cl)ccc12

EC50 [1]: 9.55 µM
Emax [2]: 87%
Structure (SMILES): O=C(O)CCc1c(C(=O)O)[nH]c2cc(-c3cccs3)ccc12

Activity (P2Y purinoceptor 2): inactive
Activity [8]: inactive
Activity [9]: inactive
Activity [11]: inactive
Activity [12]: inactive
Ki [13]: 2.45 µM
Activity [15]: inactive
EC50 [16]: 0.705 µM
EC50 [17]: 1.11 µM
Structure (SMILES): O=C(O)CCc1c(C(=O)O)[nH]c2cc(Cl)cc(Cl)c12
Ratio EC50 [10]: 2 to 6
Ratio EC50 [14]: 2 to 6

EC50 [1]: > 100 µM
Activity [3]: 4%
Structure (SMILES): COc1cccc2[nH]c(C(=O)O)c(CCC(=O)O)c12

EC50 [1]: 1.47 µM
Emax [2]: 92%
Structure (SMILES): O=C(O)CCc1c(C(=O)O)[nH]c2cc(F)cc(I)c12

EC50 [1]: > 100 µM
Structure (SMILES): O=C(O)CCc1c(C(=O)O)[nH]c2c(F)c(-c3ccc(F)cc3)ccc12

Activity [4]: 1%
EC50 [1]: > 30 µM
Structure (SMILES): O=C(O)CCc1c(C(=O)O)[nH]c2c(Cl)ccc(Cl)c12

Emax [2]: 72%
Structure (SMILES): O=C(O)CCc1c(C(=O)O)[nH]c2cc(F)cc(F)c12

Activity [4]: 9%
EC50 [1]: > 30 µM
Structure (SMILES): O=C(O)CCc1c(C(=O)O)[nH]c2ccc(F)cc12

EC50 [1]: ≥ 10 µM
Structure (SMILES): CCCCCOc1cc(Cl)cc2[nH]c(C(=O)O)c(CCC(=O)O)c12
